We go through 15 molecules from ChEMBL document CHEMBL3102751, “Cholinesterase inhibitory activity versus aromatic core multiplicity: a facile green synthesis and molecular docking study of novel piperidone embedded thiazolopyrimidines” (Bioorg Med Chem, 2014).

Each structure is given as a SMILES string.

Cholinesterase, sequence (P81908 whole entry): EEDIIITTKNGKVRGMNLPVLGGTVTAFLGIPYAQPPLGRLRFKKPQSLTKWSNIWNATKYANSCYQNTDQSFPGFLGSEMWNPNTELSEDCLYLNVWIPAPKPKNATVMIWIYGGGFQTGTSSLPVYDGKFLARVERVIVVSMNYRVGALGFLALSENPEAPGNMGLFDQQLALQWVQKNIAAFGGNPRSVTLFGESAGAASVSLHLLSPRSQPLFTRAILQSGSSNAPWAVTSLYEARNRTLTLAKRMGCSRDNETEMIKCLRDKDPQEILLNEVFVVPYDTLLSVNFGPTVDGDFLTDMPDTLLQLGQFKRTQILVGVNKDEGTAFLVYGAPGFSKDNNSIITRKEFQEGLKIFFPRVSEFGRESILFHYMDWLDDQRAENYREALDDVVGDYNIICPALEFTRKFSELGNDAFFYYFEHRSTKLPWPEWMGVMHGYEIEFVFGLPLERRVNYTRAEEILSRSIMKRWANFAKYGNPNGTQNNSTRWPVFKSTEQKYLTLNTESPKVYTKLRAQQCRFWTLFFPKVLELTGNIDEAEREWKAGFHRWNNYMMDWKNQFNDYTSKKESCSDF

System in the first assay: not listed separately
Put plainly: Selectivity ratio of IC50 for Electrophorus electricus acetylcholinesterase to IC50 for equine serum butyrylcholinesterase.
With `Fc1ccc(C2=CSC3=NC4=C(CNC/C4=C\c4ccccc4Cl)C(c4ccccc4Cl)N23)cc1` (stereo not given), the Ratio IC50 was 0.76.

As to `COc1ccc(C2=CSC3=NC4=C(CNC/C4=C\c4ccccc4Cl)C(c4ccccc4Cl)N23)cc1` (stereo not given), the Ratio IC50 worked out at 0.63.

On to `Clc1ccc(C2=CSC3=NC4=C(CNC/C4=C\c4ccccc4Cl)C(c4ccccc4Cl)N23)cc1` (stereo not given), for which the Ratio IC50 was found to be 0.68.

For the molecule `COc1ccc(C2=CSC3=NC4=C(CNC/C4=C\c4ccc(C)cc4)C(c4ccc(C)cc4)N23)cc1` (stereo not given), the Ratio IC50 is 0.99.

With `Fc1ccc(C2=CSC3=NC4=C(CNC/C4=C\c4ccc(Cl)cc4)C(c4ccc(Cl)cc4)N23)cc1` (stereo not given), the Ratio IC50 was determined as 0.36.

Regarding `COc1ccc(C2=CSC3=NC4=C(CNC/C4=C\c4ccc(Cl)cc4)C(c4ccc(Cl)cc4)N23)cc1` (stereo not given), the Ratio IC50 is 0.66.

In the case of `COc1ccccc1/C=C1\CNCC2=C1N=C1SC=C(c3ccc(Cl)cc3)N1C2c1ccccc1OC` (stereo not given), the Ratio IC50 was 0.17.

With `COc1ccccc1/C=C1\CNCC2=C1N=C1SC=C(c3ccccc3)N1C2c1ccccc1OC` (stereo not given), the Ratio IC50 was 1.03.

For `C1=C(c2ccccc2)N2C(=NC3=C(CNC/C3=C\c3ccccc3)C2c2ccccc2)S1` (stereo not given), the Ratio IC50 was found to be 0.84.

As to `COc1ccc(C2=CSC3=NC4=C(CNC/C4=C\c4ccccc4)C(c4ccccc4)N23)cc1` (stereo not given), the Ratio IC50 was found to be 1.52.

With `Clc1ccccc1/C=C1\CNCC2=C1N=C1SC=C(c3ccccc3)N1C2c1ccccc1Cl` (stereo not given), the Ratio IC50 was 0.77.

In the case of `COc1ccc(C2=CSC3=NC4=C(CNC/C4=C\c4ccc(F)cc4)C(c4ccc(F)cc4)N23)cc1` (stereo not given), the Ratio IC50 amounted to 0.84.

With `Cc1ccc(/C=C2\CNCC3=C2N=C2SC=C(c4ccccc4)N2C3c2ccc(C)cc2)cc1` (stereo not given), the Ratio IC50 was determined as 0.31.

With `Clc1ccc(/C=C2\CNCC3=C2N=C2SC=C(c4ccc(Cl)cc4)N2C3c2ccc(Cl)cc2)cc1` (stereo not given), the Ratio IC50 amounted to 0.2.

For the molecule `COc1ccc(C2=CSC3=NC4=C(CNC/C4=C\c4ccccc4OC)C(c4ccccc4OC)N23)cc1` (stereo not given), the Ratio IC50 was 0.64.

System in another assay: not listed separately
Put plainly: Selectivity ratio of IC50 for equine serum butyrylcholinesterase to IC50 for Electrophorus electricus acetylcholinesterase.
With `Fc1ccc(C2=CSC3=NC4=C(CNC/C4=C\c4ccccc4Cl)C(c4ccccc4Cl)N23)cc1` (stereo not given), the Ratio IC50 amounted to 1.3.

Take `COc1ccc(C2=CSC3=NC4=C(CNC/C4=C\c4ccccc4Cl)C(c4ccccc4Cl)N23)cc1` (stereo not given): the Ratio IC50 is 1.58.

For the molecule `Clc1ccc(C2=CSC3=NC4=C(CNC/C4=C\c4ccccc4Cl)C(c4ccccc4Cl)N23)cc1` (stereo not given), the Ratio IC50 was 1.47.

Consider `COc1ccc(C2=CSC3=NC4=C(CNC/C4=C\c4ccc(C)cc4)C(c4ccc(C)cc4)N23)cc1` (stereo not given), for which the Ratio IC50 amounted to 1.01.

As for `Fc1ccc(C2=CSC3=NC4=C(CNC/C4=C\c4ccc(Cl)cc4)C(c4ccc(Cl)cc4)N23)cc1` (stereo not given), the Ratio IC50 amounted to 2.75.

Take `COc1ccc(C2=CSC3=NC4=C(CNC/C4=C\c4ccc(Cl)cc4)C(c4ccc(Cl)cc4)N23)cc1` (stereo not given): the Ratio IC50 was found to be 1.52.

On to `COc1ccccc1/C=C1\CNCC2=C1N=C1SC=C(c3ccc(Cl)cc3)N1C2c1ccccc1OC` (stereo not given), for which the Ratio IC50 was 5.76.

For the molecule `COc1ccccc1/C=C1\CNCC2=C1N=C1SC=C(c3ccccc3)N1C2c1ccccc1OC` (stereo not given), the Ratio IC50 was 0.97.

With `C1=C(c2ccccc2)N2C(=NC3=C(CNC/C3=C\c3ccccc3)C2c2ccccc2)S1` (stereo not given), the Ratio IC50 worked out at 1.19.

As to `COc1ccc(C2=CSC3=NC4=C(CNC/C4=C\c4ccccc4)C(c4ccccc4)N23)cc1` (stereo not given), the Ratio IC50 was 0.65.

Take `Clc1ccccc1/C=C1\CNCC2=C1N=C1SC=C(c3ccccc3)N1C2c1ccccc1Cl` (stereo not given): the Ratio IC50 amounted to 1.3.

For the molecule `COc1ccc(C2=CSC3=NC4=C(CNC/C4=C\c4ccc(F)cc4)C(c4ccc(F)cc4)N23)cc1` (stereo not given), the Ratio IC50 turned out to be 1.18.

Consider `Cc1ccc(/C=C2\CNCC3=C2N=C2SC=C(c4ccccc4)N2C3c2ccc(C)cc2)cc1` (stereo not given), for which the Ratio IC50 stood at 3.21.

In the case of `Clc1ccc(/C=C2\CNCC3=C2N=C2SC=C(c4ccc(Cl)cc4)N2C3c2ccc(Cl)cc2)cc1` (stereo not given), the Ratio IC50 amounted to 5.11.

As to `COc1ccc(C2=CSC3=NC4=C(CNC/C4=C\c4ccccc4OC)C(c4ccccc4OC)N23)cc1` (stereo not given), the Ratio IC50 is 1.55.

The next assay has as its target Cholinesterase (Equus caballus, UniProt P81908). Put plainly: Inhibition of equine serum butyrylcholinesterase using S-butyrylthiocholine chloride as substrate preincubated for 15 mins followed by substrate addition measured for 30 mins by Ellman's method. Summed up:
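Modified Ellman assay in 0.1 M sodium phosphate buffer, pH 8. Samples were prepared in DMSO, with 1% DMSO in the final mix. Equine serum BChE was incubated with sample for 15 min at 25 °C. 10 mM DTNB stock was then added, followed by 14 mM S-butyrylthiocholine chloride stock. Absorbance at 412 nm was read for 30 min, and % inhibition was calculated relative to control.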
(In Ellman's method for cholinesterases, released thiocholine reacts with DTNB.)
Broadly, the IC50 is the point on the concentration scale where inhibition reaches its midpoint. `Fc1ccc(C2=CSC3=NC4=C(CNC/C4=C\c4ccccc4Cl)C(c4ccccc4Cl)N23)cc1` (stereo not given): it took 4.63 µM to reach half-maximal inhibition (IC50).

Turning to `COc1ccc(C2=CSC3=NC4=C(CNC/C4=C\c4ccccc4Cl)C(c4ccccc4Cl)N23)cc1` (stereo not given), the IC50 turned out to be 12.6 µM.

In turn, `Clc1ccc(C2=CSC3=NC4=C(CNC/C4=C\c4ccccc4Cl)C(c4ccccc4Cl)N23)cc1` (stereo not given) had an IC50 of 7.65 µM.

The molecule `COc1ccc(C2=CSC3=NC4=C(CNC/C4=C\c4ccc(C)cc4)C(c4ccc(C)cc4)N23)cc1` (stereo not given) registered an IC50 of 10.5 µM.

For `Fc1ccc(C2=CSC3=NC4=C(CNC/C4=C\c4ccc(Cl)cc4)C(c4ccc(Cl)cc4)N23)cc1` (stereo not given), the IC50 came out at 15.8 µM.

As for `COc1ccc(C2=CSC3=NC4=C(CNC/C4=C\c4ccc(Cl)cc4)C(c4ccc(Cl)cc4)N23)cc1` (stereo not given), the IC50 is 12.8 µM.

Turning to `COc1ccccc1/C=C1\CNCC2=C1N=C1SC=C(c3ccc(Cl)cc3)N1C2c1ccccc1OC` (stereo not given), the midpoint of inhibition, the IC50, lay at 29.3 µM.

In turn, `COc1ccccc1/C=C1\CNCC2=C1N=C1SC=C(c3ccccc3)N1C2c1ccccc1OC` (stereo not given) yielded a half-inhibitory concentration (IC50) of 4.1 µM.

`C1=C(c2ccccc2)N2C(=NC3=C(CNC/C3=C\c3ccccc3)C2c2ccccc2)S1` (stereo not given) yielded an IC50 of 1.74 µM.

`COc1ccc(C2=CSC3=NC4=C(CNC/C4=C\c4ccccc4)C(c4ccccc4)N23)cc1` (stereo not given) returned an IC50 of 10.4 µM.

In turn, `Clc1ccccc1/C=C1\CNCC2=C1N=C1SC=C(c3ccccc3)N1C2c1ccccc1Cl` (stereo not given) returned an IC50 of 2.68 µM.

Consider `COc1ccc(C2=CSC3=NC4=C(CNC/C4=C\c4ccc(F)cc4)C(c4ccc(F)cc4)N23)cc1` (stereo not given), for which the concentration for half-maximal inhibition (IC50) is 26.5 µM.

Molecule `Cc1ccc(/C=C2\CNCC3=C2N=C2SC=C(c4ccccc4)N2C3c2ccc(C)cc2)cc1` (stereo not given) had an IC50 of 1.71 µM.

Take `Clc1ccc(/C=C2\CNCC3=C2N=C2SC=C(c4ccc(Cl)cc4)N2C3c2ccc(Cl)cc2)cc1` (stereo not given): the IC50 is 27.4 µM.

As for `COc1ccc(C2=CSC3=NC4=C(CNC/C4=C\c4ccccc4OC)C(c4ccccc4OC)N23)cc1` (stereo not given), half-maximal inhibition (IC50) was put at 18.6 µM.

In a further assay the target is Acetylcholinesterase (Electrophorus electricus, UniProt O42275). Description: Inhibition of Electrophorus electricus acetylcholinesterase using acetylthiocholine iodide as substrate preincubated for 15 mins followed by substrate addition measured for 30 mins by Ellman's method.
Acetylcholinesterase, sequence (O42275 whole entry): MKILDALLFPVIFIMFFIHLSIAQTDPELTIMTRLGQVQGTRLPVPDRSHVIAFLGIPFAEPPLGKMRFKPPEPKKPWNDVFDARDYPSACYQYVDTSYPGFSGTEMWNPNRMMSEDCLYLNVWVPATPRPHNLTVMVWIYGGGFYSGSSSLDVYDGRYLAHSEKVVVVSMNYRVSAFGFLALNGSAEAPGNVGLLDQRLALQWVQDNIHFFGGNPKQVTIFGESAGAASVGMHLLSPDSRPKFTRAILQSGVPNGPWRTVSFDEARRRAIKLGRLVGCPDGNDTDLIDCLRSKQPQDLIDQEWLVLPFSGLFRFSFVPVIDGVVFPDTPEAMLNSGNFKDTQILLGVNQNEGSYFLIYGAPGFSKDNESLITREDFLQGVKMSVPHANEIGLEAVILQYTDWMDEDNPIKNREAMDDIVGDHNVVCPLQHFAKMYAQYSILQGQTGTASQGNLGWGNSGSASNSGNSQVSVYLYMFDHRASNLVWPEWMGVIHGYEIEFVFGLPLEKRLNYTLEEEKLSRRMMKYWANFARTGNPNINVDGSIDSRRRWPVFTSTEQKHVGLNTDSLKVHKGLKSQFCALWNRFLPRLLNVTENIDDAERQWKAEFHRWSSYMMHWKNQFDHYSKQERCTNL
As to `Fc1ccc(C2=CSC3=NC4=C(CNC/C4=C\c4ccccc4Cl)C(c4ccccc4Cl)N23)cc1` (stereo not given), the midpoint of inhibition, the IC50, lay at 6.03 µM.

`COc1ccc(C2=CSC3=NC4=C(CNC/C4=C\c4ccccc4Cl)C(c4ccccc4Cl)N23)cc1` (stereo not given) showed an IC50 of 7.97 µM.

On to `Clc1ccc(C2=CSC3=NC4=C(CNC/C4=C\c4ccccc4Cl)C(c4ccccc4Cl)N23)cc1` (stereo not given), for which the IC50 amounted to 5.2 µM.

The molecule `COc1ccc(C2=CSC3=NC4=C(CNC/C4=C\c4ccc(C)cc4)C(c4ccc(C)cc4)N23)cc1` (stereo not given) came in with an IC50 of 10.4 µM.

Molecule `Fc1ccc(C2=CSC3=NC4=C(CNC/C4=C\c4ccc(Cl)cc4)C(c4ccc(Cl)cc4)N23)cc1` (stereo not given) yielded an IC50 of 5.73 µM.

`COc1ccc(C2=CSC3=NC4=C(CNC/C4=C\c4ccc(Cl)cc4)C(c4ccc(Cl)cc4)N23)cc1` (stereo not given) displayed an IC50 of 8.44 µM.

`COc1ccccc1/C=C1\CNCC2=C1N=C1SC=C(c3ccc(Cl)cc3)N1C2c1ccccc1OC` (stereo not given) showed an IC50 of 5.08 µM.

The molecule `COc1ccccc1/C=C1\CNCC2=C1N=C1SC=C(c3ccccc3)N1C2c1ccccc1OC` (stereo not given) had an IC50 of 4.23 µM.

In turn, `C1=C(c2ccccc2)N2C(=NC3=C(CNC/C3=C\c3ccccc3)C2c2ccccc2)S1` (stereo not given) had an IC50 of 1.47 µM.

As to `COc1ccc(C2=CSC3=NC4=C(CNC/C4=C\c4ccccc4)C(c4ccccc4)N23)cc1` (stereo not given), the IC50 came to 15.9 µM.

In the case of `Clc1ccccc1/C=C1\CNCC2=C1N=C1SC=C(c3ccccc3)N1C2c1ccccc1Cl` (stereo not given), it took 2.05 µM to reach half-maximal inhibition (IC50).

On to `COc1ccc(C2=CSC3=NC4=C(CNC/C4=C\c4ccc(F)cc4)C(c4ccc(F)cc4)N23)cc1` (stereo not given), for which the IC50 amounted to 22.4 µM.

For the molecule `Cc1ccc(/C=C2\CNCC3=C2N=C2SC=C(c4ccccc4)N2C3c2ccc(C)cc2)cc1` (stereo not given), half-maximal inhibition (IC50) was put at 0.53 µM.

With `Clc1ccc(/C=C2\CNCC3=C2N=C2SC=C(c4ccc(Cl)cc4)N2C3c2ccc(Cl)cc2)cc1` (stereo not given), the IC50 is 5.37 µM.

`COc1ccc(C2=CSC3=NC4=C(CNC/C4=C\c4ccccc4OC)C(c4ccccc4OC)N23)cc1` (stereo not given): half-maximal inhibition (IC50) required 12 µM.
